These results are taken from ChEMBL document CHEMBL1817575, “Extended targeting potential and improved synthesis of Microcin C analogs as antibacterials” (Bioorg Med Chem, 2011).

Calls of active or inactive are those of the source. The rule behind the calls is not given here. Residues, ends and D or L forms follow the SMILES beside them. *: point of attachment. X7 = CC[C@H](C)[C@H](N*)C(=O)NS(=O)(=O)OC[C@H]1O[C@@H](n2cnc3c(N)ncnc32)[C@H](O)[C@@H]1O; NHTrityl = c1ccc(C(N*)(c2ccccc2)c2ccccc2)cc1; Pbf = Cc1c(C)c(S(=O)(=O)*)c(C)c2c1OC(C)(C)C2; tBu = CC(C)(C)*; For = O=C*

The test system of experiment [1] is Escherichia coli. Description: Antibacterial activity against yej or pepA,B,N-genes disrupted Escherichia coli after 8 hrs. Type of experiment: functional, organism-based. Summed up: (§1)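 Overnight LB cultures were regrown in fresh LB, with or without 5 mM L-arabinose, to OD600 0.1. Compounds were serially titrated in 96-well plates in LB with or without 5 mM L-arabinose, and cells were added. Plates were incubated at 37 °C, and growth inhibition was read as OD600 after 8 h.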

In experiment [2] the test system is Escherichia coli. In words: Antibacterial activity against Escherichia coli Ara-Yej (BW39758) at <= 0.63 uM after 8 hrs. Type of experiment: functional, organism-based. Summed up:
as §1

On to `CC[C@H](C)[C@H](NC(=O)[C@H](C)NC(=O)[C@H](CC(=O)NC(c1ccccc1)(c1ccccc1)c1ccccc1)NC(=O)CNC(=O)[C@@H](NC(=O)[C@H](CCCNC(=N)NS(=O)(=O)c1c(C)c(C)c2c(c1C)CC(C)(C)O2)NC(=O)[C@H](CCSC)NC=O)[C@@H](C)OC(C)(C)C)C(=O)NS(=O)(=O)OC[C@H]1O[C@@H](n2cnc3c(N)ncnc32)[C@H](O)[C@@H]1O` (For-MR(Pbf)T(tBu)GD(NHTrityl)A-X7), for which, in the experiment with Escherichia coli [1], the outcome was inactive. For the same compound, the result in the experiment on Escherichia coli [2] was Active.
